AHR activator: activators of human aryl hydrocarbon receptor; activation, % at 5 µM; AHR-responsive luciferase reporter cells, luminescence; 320,000 compounds, 2.5% hits; in the data active = activation above about 47%
PolyA inhibitor: blocks polyadenylation in yeast reporter cells. S. cerevisiae SKY197-pL101 polyadenylation reporter, beta-gal luminescence; efflux-impaired pdr1/pdr3 knockout yeast; score 100 = 6 SD above DMSO. activity score, % at 12 µM. 300,000 compounds, 0.02% hits. AID 1875;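 active = lowest replicate activity score at least 50, where 100 means six control SD above control mean; inconclusive = lowest score under 50 but half or more replicates reach 50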;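 note: yeast exposed to compound for 9 h at 30 °C; higher score means more reporter readthrough which indicates perturbed polyadenylation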
proCasp3 act: procaspase-3 (human) activation | 330,000 compounds, 0.11% hits | P42574 | activation, % at 8.5 µM | AID 463141 | recombinant procaspase-3 D3A, Ac-DEVD-pNA absorbance 405 nm;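 active = activation above the mean of all tested compounds plus 3 SD, cut at about 21% in these data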
Target sequence (P42574 whole entry D9A/D28A/D175A): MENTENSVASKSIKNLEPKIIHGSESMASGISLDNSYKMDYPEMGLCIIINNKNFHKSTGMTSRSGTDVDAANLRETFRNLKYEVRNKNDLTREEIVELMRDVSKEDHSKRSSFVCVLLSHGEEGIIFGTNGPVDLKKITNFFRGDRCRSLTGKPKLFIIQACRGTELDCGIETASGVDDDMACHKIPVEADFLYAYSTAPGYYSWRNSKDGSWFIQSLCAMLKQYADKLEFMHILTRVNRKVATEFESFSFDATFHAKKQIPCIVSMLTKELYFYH
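Assay system: Autoprocessing-dead procaspase-3 D3A mutant enzyme; also added: Ac-DEVD-pNA; doses: one concentration, 8.5 µM nominal, 0.8% DMSO; times: 1 h compound preincubation, 2 h substrate hydrolysis at 25 °C; technique: 405 nm absorbance of p-nitroaniline, reads at 0 and 120 min; measure: % activation between DMSO and enzyme-spiked controls; repeats: single replicate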
proCasp7 act: activates human procaspase-7, counter-screen for procaspase-3 activators; recombinant procaspase-7, Ac-DEVD-pNA absorbance 405 nm; D23A/D198A/D206A triple mutant, cannot self-cleave; scale: DMSO 0, 5 µM enzyme 100; activation, % at 8.5 µM; 330,000 compounds, 0.093% hits;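 active = percent activation above the screen-wide mean plus 3 SD, cut at about 25% in these data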
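signal = Epi-absorbance of released pNA at 405 nm, two timepoints | assay system = Uncleavable procaspase-7 mutant enzyme | reagent = Ac-DEVD-pNA substrate, 400 µM as added | times = 1 h enzyme–compound preincubation and 2 h substrate reaction, both 25 °C | benchmarks = low DMSO alone, high DMSO plus 5 µM PC-7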
AHR act confirm: human AHR activation, confirmation. activation, % at 9 µM. shares compounds with AHR activator. human cells, AHR-responsive luciferase reporter, luminescence. 2,300 compounds, 87% hits; in the data active = activation above about 49%;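 note: HepG2 hepatoma cells carrying a DRE-driven firefly luciferase reporter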
PXR act counter: activates human PXR in AHR activator counter-screen; activation, % at 11.6 µM; 2,300 compounds, 88% hits; shares compounds with AHR activator; cell-based PXR reporter, luciferase luminescence; AID 434939; in the data active = activation above about 11%;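 note: human hepatoma DPX-2 cells expressing full-length human PXR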
Target sequence (O75469 whole entry, looked up): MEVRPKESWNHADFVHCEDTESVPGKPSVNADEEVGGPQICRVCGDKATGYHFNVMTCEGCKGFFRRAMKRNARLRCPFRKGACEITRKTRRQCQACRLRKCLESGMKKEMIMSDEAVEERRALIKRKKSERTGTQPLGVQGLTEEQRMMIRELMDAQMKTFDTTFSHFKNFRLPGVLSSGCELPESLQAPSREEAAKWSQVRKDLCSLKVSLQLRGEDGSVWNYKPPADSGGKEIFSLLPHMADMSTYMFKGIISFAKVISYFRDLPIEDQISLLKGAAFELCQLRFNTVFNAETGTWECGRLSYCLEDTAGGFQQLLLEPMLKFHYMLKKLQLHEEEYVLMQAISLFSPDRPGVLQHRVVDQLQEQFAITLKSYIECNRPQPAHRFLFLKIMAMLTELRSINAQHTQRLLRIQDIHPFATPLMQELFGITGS
A number is an active result; . = inactive; ? = inconclusive; / = no result shown. In the library only some 2.6% were active in any assay of this set; here they are far more common.

SMILES | AHR activator | PolyA inhibitor | proCasp3 act | proCasp7 act | AHR act confirm | PXR act counter
O=C(NCCN1CCOCC1)C1CCCN(S(=O)(=O)c2ccc(F)cc2)C1 (stereo not given) | . | . | . | . | / | /
Fc1ccccc1-c1ccc(/C=N/Nc2nc3ccccc3[nH]2)o1 | 84 | / | . | . | 78 | 11
CCCNc1nc(Cl)nc(Nc2ccc(Cl)cc2)n1 | 127 | . | . | . | 91 | /
Cn1cccc1/C=N/n1c(-c2ccc(Cl)cc2)n[nH]c1=S | 89 | . | . | . | 81 | 25
Cc1cc(C)c2cc3c(N)c(C(=O)N4CCc5ccccc5C4)sc3nc2c1 | . | . | . | . | / | /
COc1ccc(-n2ccnc(SCC(=O)NC3CCCC3)c2=O)cc1 | . | . | . | . | / | /
C/C(=C\C(=S)Nc1ccccc1)Nc1cccc2ccccc12 | 94 | . | . | . | . | 17
Cc1cc(C)c(-c2cc(NC(=O)COC(=O)c3ccc(NC(=O)CC#N)cc3)n(-c3ccccc3)n2)cc1C | . | . | . | . | / | /
COc1ccc(/C(=N\O)c2ncc(C(F)(F)F)cc2Cl)cc1 | . | . | . | . | / | /
CCOCCCNC(=O)CCC(=O)NNc1nc2ccccc2c2nc(-c3ccccc3)nn12 | . | . | . | . | / | /
Brc1cccc(-c2n[nH]c(-c3ccccc3)n2)c1 | 117 | . | . | . | 128 | 15
COc1ccc(OC)c2sc(NC(=O)C3=COCCO3)nc12 | 98 | . | . | . | 88 | .
Oc1ccc(N=Nc2ccc(Br)cc2)c(O)c1 | 89 | . | . | . | 61 | .
FC(F)(F)c1ccc(Cl)c(NC(=S)N/N=C/c2ccccc2C(F)(F)F)c1 | 105 | . | . | . | 55 | 74
CCOC(=O)Cc1nnc(Nc2cccc(C)c2)c2ccccc12 | . | . | . | . | / | /
C=CCNC(=O)CCC(=O)NNc1nc2ccccc2c2nc(-c3ccccc3)nn12 | 100 | . | . | . | 61 | 13
Fc1ccccc1-c1nc(-c2ccc(Br)o2)no1 | 102 | . | . | . | 143 | 31
O=C(NC(=S)Nc1cccc(F)c1)c1cccc([N+](=O)[O-])c1 | 96 | . | . | . | . | 30
CCCCOc1ccc(C(=O)NN2CCOCC2)cc1 | . | . | . | . | / | /
COc1cc2cnc(-c3ccsc3)c(-c3ccc(F)cc3)c2cc1OC | . | / | . | . | / | /
O=C(NC1CCCC1)c1cc2c(ccc3ccccc32)o1 | 112 | . | . | . | 66 | /
CCOc1ccc2oc(C(=O)Nc3nccs3)c(C)c2c1 | 107 | / | . | . | 162 | 23
CCCc1nc(NCc2ccncc2)c2nnn(Cc3ccccc3F)c2n1 | 81 | . | . | . | 61 | 116
CCC1NC(=S)NC(C)=C1C(=O)c1ccccc1 (stereo not given) | . | . | . | . | / | /
CCCNC(=O)c1cc(-c2ccc3c(c2)OCO3)on1 | . | . | . | . | / | /
SMILES | AHR activator | PolyA inhibitor | proCasp3 act | proCasp7 act | AHR act confirm | PXR act counter
O=C(NC(=S)Nc1ccc(F)c(Cl)c1)C1CC1 | 93 | . | . | . | 95 | /
Cc1ccc(N(CC(=O)NC(C)(C)C)C(=O)CS(=O)CC(=O)Nc2ccc(F)cc2)cc1 (stereo not given) | . | . | . | . | / | /
CCOc1ccccc1NC(=O)c1ccccc1-c1ccccc1 | . | . | . | . | / | /
O=C(CSCc1nc2ccccc2[nH]1)Nc1ccc(Oc2ccccc2)cc1 | . | . | . | . | / | /
Cc1[nH]c2ccccc2c1C(=O)CSc1ccccc1 | 101 | . | . | . | 93 | 72
Clc1cccc(Nc2nc(-c3ccncc3)cs2)c1 | 98 | . | . | . | 96 | 11
Cc1ccccc1Cn1c(-c2ccc(=O)[nH]c2)nc2ccccc21 | . | . | . | . | / | /
O=C(Nc1ccc(Cl)cc1)C1CCCN(c2cnccn2)C1 (stereo not given) | . | . | . | . | / | /
Fc1ccccc1-c1nc(-c2ccncc2)no1 | . | . | . | . | / | /
O=C(O)c1cc(-c2ccc(/C=N/NC(=S)Nc3ccccc3)o2)ccc1Cl | . | . | . | . | / | /
O=C(NNC(=O)c1csc(-c2cccnc2)n1)c1ccccc1 | . | . | . | . | / | /
COC(=O)C1CCN(CC(=O)Nc2ccc(C(=O)Nc3ccccc3OC)cc2)CC1 | . | / | . | . | / | /
CC1Cc2ccccc2N1C(=O)Cn1cnc2c1c(=O)n(C)c(=O)n2C (stereo not given) | . | . | . | . | / | /
Fc1ccccc1-c1nc(-c2ccccc2)no1 | 93 | . | . | . | 126 | 13
COc1cccc(NC(=O)COC(=O)c2c(C)nn(-c3ccccc3)c2C)c1 | . | / | . | . | / | /
O=[N+]([O-])c1ccc(N=NNc2ccccc2)cc1 | . | . | . | . | / | /
CC1(C)C[C@H](O)[C@]2(CO)[C@H](O)C[C@]3(C)C(=CCC4[C@@]5(C)CC[C@H](O)C(C)(C)C5CC[C@]43C)[C@@H]2C1 (stereo not given in full) | . | / | . | . | / | /
CCn1c2ccccc2c2cc(NC(=O)CSc3nnc(C4CC4)n3Cc3ccco3)ccc21 | 112 | . | . | . | 56 | 171
O=c1c2ccccc2nc(SCc2nc3ccccc3s2)n1CCCO | 89 | . | . | . | 107 | 52
O=C(Nc1ccc(F)cc1)C1CCCN(c2cnccn2)C1 (stereo not given) | . | . | . | . | / | /
c1ccc2c(c1)oc1c(NCCCn3ccnc3)ncnc12 | 106 | . | . | . | 110 | 22
O=c1oc2ccccc2c(Nc2cccc3ccccc23)c1[N+](=O)[O-] | . | . | . | . | / | /
CCc1ccc2oc(-c3cccc(N)c3)nc2c1 | 83 | . | . | . | 90 | 12
Cn1c(=O)c(-c2ccccc2[N+](=O)[O-])c(Cl)c2ccccc21 | . | . | . | . | / | /
O=C(O)CN1C(=O)/C(=C\c2ccccc2OCc2ccc(Cl)cc2Cl)SC1=S | 82 | . | . | . | 59 | 29
SMILES | AHR activator | PolyA inhibitor | proCasp3 act | proCasp7 act | AHR act confirm | PXR act counter
O=C(NCCc1ccncc1)Nc1cccc(Cl)c1 | 90 | . | . | . | 56 | 17
Cc1cccc2cc3c(N)c(C(=O)N4CCOCC4)sc3nc12 | 81 | . | . | . | 78 | /
CCCN(CCC)CCCNC(=O)c1ccc(CS(=O)(=O)c2c(Cl)cccc2Cl)o1 | . | . | . | . | / | /
Cn1c(N)c(C(=O)Nc2ccccc2F)sc1=S | 115 | . | . | . | 105 | /
CC(C)c1cc(CNC(=O)C2CCC(=O)N(Cc3ccccc3F)C2)on1 (stereo not given) | . | ? | . | . | / | /
COc1ccc(C)c2sc(NC(=O)C3=COCCO3)nc12 | 84 | . | . | . | 66 | 19
CC(NC(=O)Cc1ccsc1)c1ccc(F)cc1 (stereo not given) | . | . | . | . | / | /
Cc1cc(C)c2c(c1)SC1=NC(c3ccccc3)(C(F)(F)F)NC(=O)N12 (stereo not given) | 91 | . | . | . | 66 | 21

Source: PubChem
